Drawing on ChEMBL document CHEMBL4257525, “Synthesis and biological evaluation of new 3-amino-2-azetidinone derivatives as anti-colorectal cancer agents” (Medchemcomm, 2018), this text covers IC50 for ten compounds.

The term IC50 denotes the point on the concentration scale where inhibition reaches its midpoint. Read a low IC50 as higher potency.

The subject of one assay is SW48. The assay is described as follows: Antiproliferative activity against human SW48 cells after 72 hrs by MTT assay. The format is functional, cell-based. To be noted: SW48, 72 h. In a few lines:
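SW48 colorectal adenocarcinoma cells grown in RPMI-1640 with 10% FBS, 2 mM L-glutamine and penicillin/streptomycin at 37 °C, 5% CO2. 8000 cells per well exposed to a range of compound concentrations (in DMSO) for 72 h. MTT then added for 2 h at 37 °C, formazan solubilized, absorbance read at 570 nm. Triplicates in three independent experiments. IC50 from a four-parameter logistic fit against 0.1% DMSO controls.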
Background: Tetrazolium dyes change colour on reduction, which living cells bring about.
With `COc1ccc([C@H]2[C@H](NC(C)=O)C(=O)N2c2cc(OC)c(OC)c(OC)c2)cc1O` (relative stereo), the IC50 stood at 0.014 µM.
In the case of `COc1ccc(C(=O)N[C@@H]2C(=O)N(c3cc(OC)c(OC)c(OC)c3)[C@H]2c2ccc(OC)c(O)c2)cc1` (relative stereo), the IC50 was 0.108 µM.
For the compound `COc1ccc([C@H]2[C@H](NC(=O)[C@H](C)N)C(=O)N2c2cc(OC)c(OC)c(OC)c2)cc1O` (relative stereo), the IC50 was found to be 0.0906 µM.
For the compound `COc1ccc([C@H]2[C@H](NC(=O)c3cc(OC)c(OC)c(OC)c3)C(=O)N2c2cc(OC)c(OC)c(OC)c2)cc1O` (relative stereo), the IC50 amounted to 0.564 µM.
The compound `COc1ccc([C@H]2[C@H](NC(=O)Cc3c[nH]c4ccccc34)C(=O)N2c2cc(OC)c(OC)c(OC)c2)cc1O` (relative stereo) registered an IC50 of 0.0494 µM.
`COc1ccc([C@H]2[C@H](NC(=O)c3ccc(F)cc3)C(=O)N2c2cc(OC)c(OC)c(OC)c2)cc1O` (relative stereo) returned a half-inhibitory concentration (IC50) of 0.384 µM.
On to `COc1ccc([C@H]2[C@H](NC(=O)c3ccc(Cl)cc3)C(=O)N2c2cc(OC)c(OC)c(OC)c2)cc1O`, for which the IC50 was 0.271 µM.
On to `COc1ccc([C@H]2[C@H](NC(=O)c3ccc4ccccc4c3)C(=O)N2c2cc(OC)c(OC)c(OC)c2)cc1O` (relative stereo), for which half-maximal inhibition (IC50) was put at 0.22 µM.
As for `COc1ccc([C@H]2[C@H](NC(=O)c3ccco3)C(=O)N2c2cc(OC)c(OC)c(OC)c2)cc1O` (relative stereo), half-maximal inhibition (IC50) required 0.0186 µM.
With `COc1ccc([C@H]2[C@H](NC(=O)C3CCCCC3)C(=O)N2c2cc(OC)c(OC)c(OC)c2)cc1O` (relative stereo), the IC50 was found to be 0.244 µM.

Test system in another assay: not listed separately
Kind of assay: Inhibition of porcine brain tubulin polymerization measured for 15 mins by spectrophotometric method. Set-up: species or system Sus scrofa.
Details: not given
The gist of the method: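 Lyophilized purified tubulin resuspended at 2.5 mg mL-1 in assembly buffer (80 mM PIPES pH 6.9, 1 mM MgCl2, 2 mM EGTA, 10% glycerol), mixed with 1 mM GTP and varying compound concentrations; 0.2% v/v DMSO vehicle control. Assembly read at 340 nm, 37 °C. IC50 = concentration inhibiting polymerization by 50%, from four-parameter logistic fit.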
`COc1ccc([C@H]2[C@H](NC(C)=O)C(=O)N2c2cc(OC)c(OC)c(OC)c2)cc1O` (relative stereo) displayed an IC50 of 5.05 µM.
